ChEMBL document CHEMBL1151765, “Rational design of substituted diarylureas: a scaffold for binding to G-quadruplex motifs” (J Med Chem, 2008)
The source made the active and inactive calls. The calls are words filed in the database; no cut-off is given here.

Legend:
A549 [1] = experiment: Selectivity ratio of IC50 for human A549 cells to IC50 for human WI38 cells
A549 [2] = experiment: Cytotoxicity against human A549 cells after 96 hrs by SRB assay; format: functional, cell-based; details: A549, 96 h
[3] = Stabilization of d[(TA)2GC(TA)2T6(TA)2]GC(TA)2 sequence of duplex DNA assessed as change in melting temperature at 1 uM by FRET assay
Summary of the method: (§1)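 Dual-labelled FAM/TAMRA oligos at 400nM in 60mM KCl potassium cacodylate buffer, pH 7.4, heated to 85 °C for 10 min, then cooled. Ligand added to 1µM; buffer alone as negative control. Excitation 450–495nm, emission read at 515–545nm every 0.5 °C from 30–100 °C. ΔTm is ligand Tm minus control Tm, from four experiments ± maximum sd; c-kit1 curves fitted to sigmoids.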

[4] = Stabilization of d[AGAG3AG2GCGCTG3AG2AG3GCT] sequence of c-kit1 G-quadruplex DNA assessed as change in melting temperature at 1 uM by FRET assay; summary of the method: as §1
[5] = Cytotoxicity against human WI38 cells after 96 hrs by SRB assay; format: cell-based; details: WI-38, 96 h
[6] = Stabilization of d[C3G3CG3CGCGAG3AG4AG2] sequence of c-kit2 G-quadruplex DNA assessed as change in melting temperature at 1 uM by FRET assay; summary of the method: as §1
MCF7 [7] = experiment: Cytotoxicity against human MCF7 cells after 96 hrs by SRB assay; format: functional, cell-based; details: MCF7, 96 h
[8] = Stabilization of d[G3(T2AG3)3] sequence of F21T telomeric G-quadruplex DNA assessed as change in melting temperature at 1 uM by FRET assay
Summary of the method: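 Dual-labelled oligo (5′-FAM, 3′-TAMRA) at 400nM in FRET buffer (60mM KCl, K cacodylate, pH 7.4), heated to 85 °C for 10 min, cooled to room temperature. Ligand added from DMSO dilution. Excitation 450–495nm, emission 515–545nm, read every 0.5 °C from 30–100 °C. ΔTm from four experiments: averaged ligand Tm minus averaged buffer-control Tm, ± maximum sd.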

[9] = Stabilization of d[G3(T2AG3)3] sequence of F21T telomeric G-quadruplex DNA assessed as change in melting temperature at 1 uM by FRET assay relative to BRACO-19 in presence of calf thymus DNA
Summary of the method: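 F21T FRET melting with ligand at 1µM in the presence of calf thymus DNA competitor at increasing bp concentrations. Retained stabilization, from three experiments, normalized to the ligand's ΔTm with no competitor (100%) ± normalized sd.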

MCF7 [10] = experiment: Selectivity ratio of IC50 for human MCF7 cells to IC50 for human WI38 cells
Homo sapiens = species on record: Homo sapiens; experiment: Binding affinity to biotin-labeled human telomeric d[AG3(T2AG3)3] sequence by surface plasmon resonance analysis
Summary of the method: (§2)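 Streptavidin chip with 5′-biotinylated DNA immobilized to 350-400 RU; blank reference flow cell. Run in 10mM HEPES, 100mM KCl, 3mM EDTA, P20 surfactant, pH 7.3, 25°C. Ligand 1nM to 10µM (from 20mM DMSO stock) injected at 50µl/min for 5–10 min to steady state, then 10 min buffer dissociation; glycine pH 2.0 regeneration between cycles.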

[11] = Binding affinity to biotin-labeled d[CGA2T2CGTCTC2GA2T2CG] sequence of duplex DNA by surface plasmon resonance analysis; summary of the method: as §2
[12] = target: T1, Telomerase reverse transcriptase (Homo sapiens, UniProt O14746); experiment: Inhibition of telomerase by TRAP-LIG assay
T1 sequence (O14746 whole entry): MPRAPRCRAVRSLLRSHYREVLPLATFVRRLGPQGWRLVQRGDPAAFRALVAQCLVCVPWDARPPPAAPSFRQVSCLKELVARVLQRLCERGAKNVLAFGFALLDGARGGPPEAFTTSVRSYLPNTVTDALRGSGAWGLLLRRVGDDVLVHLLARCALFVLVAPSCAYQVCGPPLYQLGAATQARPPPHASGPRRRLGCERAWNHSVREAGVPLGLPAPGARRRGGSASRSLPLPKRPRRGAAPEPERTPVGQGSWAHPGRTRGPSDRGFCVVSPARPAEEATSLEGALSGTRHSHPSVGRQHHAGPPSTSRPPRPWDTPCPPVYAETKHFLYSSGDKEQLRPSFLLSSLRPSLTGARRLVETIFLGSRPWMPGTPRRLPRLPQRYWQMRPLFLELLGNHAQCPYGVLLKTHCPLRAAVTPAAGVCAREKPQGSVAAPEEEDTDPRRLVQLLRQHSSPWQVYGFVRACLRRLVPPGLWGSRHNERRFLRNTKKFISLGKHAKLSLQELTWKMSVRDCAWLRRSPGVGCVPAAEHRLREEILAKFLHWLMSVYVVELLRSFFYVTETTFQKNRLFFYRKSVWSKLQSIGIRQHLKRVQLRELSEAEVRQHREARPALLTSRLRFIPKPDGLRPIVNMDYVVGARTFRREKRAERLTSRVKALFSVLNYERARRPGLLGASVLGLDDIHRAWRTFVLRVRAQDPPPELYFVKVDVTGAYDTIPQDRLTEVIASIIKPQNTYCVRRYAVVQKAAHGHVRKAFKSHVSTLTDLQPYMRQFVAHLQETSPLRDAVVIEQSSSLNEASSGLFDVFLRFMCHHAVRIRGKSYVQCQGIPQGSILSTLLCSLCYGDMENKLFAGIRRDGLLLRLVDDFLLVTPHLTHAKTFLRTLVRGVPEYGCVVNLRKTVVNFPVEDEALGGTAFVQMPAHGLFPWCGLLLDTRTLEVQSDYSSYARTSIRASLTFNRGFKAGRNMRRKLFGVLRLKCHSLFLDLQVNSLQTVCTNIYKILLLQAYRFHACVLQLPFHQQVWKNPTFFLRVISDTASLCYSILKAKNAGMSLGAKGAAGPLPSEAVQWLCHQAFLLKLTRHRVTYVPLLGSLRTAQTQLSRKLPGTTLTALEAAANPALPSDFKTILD

[13] = target: T1, Telomerase reverse transcriptase; experiment: Inhibition of telomerase at 50 uM by TRAP-LIG assay relative to control

| Structure (SMILES) | Ratio IC50 (A549 [1]) | IC50 (A549 [2]) | change in melting temperature (ΔTm) [3] | change in melting temperature (ΔTm) [4] | IC50 [5] | change in melting temperature (ΔTm) [6] | IC50 (MCF7 [7]) | change in melting temperature (ΔTm) [8] | Activity [9] | Ratio IC50 (MCF7 [10]) | KA (Homo sapiens) | KA [11] | EC50 [12] | Activity [13] |
| --- | --- | --- | --- | --- | --- | --- | --- | --- | --- | --- | --- | --- | --- | --- |
| O=C(CN1CCCC1)Nc1cccc(NC(=O)c2cccc(NC(=O)Nc3cccc(C(=O)Nc4cccc(NC(=O)CN5CCCC5)c4)c3)c2)c1 | 0.5 | > 50 µM | 0.3 °C | 3.4 °C | 22.8 µM | 10.5 °C | 34.1 µM | 6.8 °C | Active |  |  |  |  |  |
| O=C(CCN1CCCC1)Nc1cccc(NC(=O)c2cccc(NC(=O)Nc3cccc(C(=O)Nc4cccc(NC(=O)CCN5CCCC5)c4)c3)c2)c1 | 0.4 | > 50 µM | 2.8 °C | 6.7 °C | 19.5 µM | 15.3 °C | 14.4 µM | 14.1 °C | Active |  |  |  |  |  |
| O=C(CCCN1CCCC1)Nc1cccc(NC(=O)c2cccc(NC(=O)Nc3cccc(C(=O)Nc4cccc(NC(=O)CCCN5CCCC5)c4)c3)c2)c1 | 0.5 | > 50 µM |  | 7.8 °C | 26.4 µM | 16.3 °C | 49.6 µM | 13.6 °C | Active |  |  |  |  |  |
| O=C(CN1CCCC1)Nc1cc(NC(=O)Nc2cc(NC(=O)CN3CCCC3)cc(C(=O)Nc3ccccc3)c2)cc(C(=O)Nc2ccccc2)c1 | 0.3 | > 50 µM |  | 5.3 °C | 13.8 µM | 8.7 °C | 21.9 µM | 13.6 °C | Active | 0.6 |  |  |  |  |
| O=C(CN1CCCC1)Nc1ccc(NC(=O)c2ccc(NC(=O)Nc3ccc(C(=O)Nc4ccc(NC(=O)CN5CCCC5)cc4)cc3)cc2)cc1 | 1 | > 25 µM |  |  | > 25 µM |  | > 25 µM |  |  |  |  |  |  |  |
| CN(C)CCC(=O)Nc1ccc(NC(=O)c2cccc(NC(=O)Nc3cccc(C(=O)Nc4ccc(NC(=O)CCN(C)C)cc4)c3)c2)cc1 | 1 | > 50 µM | 0.1 °C | 2.9 °C | > 50 µM | 13.6 °C | 12.2 µM | 12.3 °C | Active |  |  |  |  |  |
| CN(C)c1ccc(Nc2c3ccc(NC(=O)CCN4CCCC4)cc3nc3cc(NC(=O)CCN4CCCC4)ccc23)cc1 | 4.5 |  | 11.2 °C | 20.1 °C | 10.7 µM | 25.3 °C |  | 25.9 °C | Active | 4.3 | 31 ×10⁶ /M | 0.5 ×10⁶ /M | 6.3 µM | inactive |
| O=C(CCCN1CCCC1)Nc1cc(NC(=O)Nc2cc(NC(=O)CCCN3CCCC3)cc(C(=O)Nc3ccccc3)c2)cc(C(=O)Nc2ccccc2)c1 | 0.4 | 30.6 µM | 0.5 °C | 6.3 °C | 11 µM | 11.7 °C | 24.2 µM | 12.3 °C | Active |  |  |  |  |  |
